Test results reported in ChEMBL document CHEMBL1144843, “Design and campaign synthesis of pyridine-based histone deacetylase inhibitors” (Bioorg Med Chem Lett, 2008).
In brackets after ≈: the same amount, converted by molar mass.

Assays:
[1] = Lipophilicity, log D at pH 7.4; assay type: physicochemical; conditions: buffer
[2] = target: Histone deacetylase 1 (Homo sapiens, UniProt Q13547); assay: Inhibition of human HDAC1 expressed in Hi5 cells; design: species or system BTI-TN-5B1-4
In short: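 C-terminally FLAG-tagged HDAC1 purified on anti-FLAG M2 agarose. Development 30 min at ambient temperature, fluorescence read at ex 360/em 465 nm. IC50 taken from dose–response curves.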

[3] = Solubility at pH 7.4; assay type: physicochemical; conditions: buffer
[4] = system: HCT-116; assay: Antiproliferative activity against human HCT116 cells after 72 hrs; assay type: functional, cell-based; conditions: HCT-116, 72 h
In short: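 HCT116 cells seeded at 1 × 10³ cells/well and left to adhere overnight, then exposed to inhibitors for 72 h. MTS tetrazolium dye added and incubated a further 3 h, with absorbance read at 490 nm.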

[5] = target: Voltage-gated inwardly rectifying potassium channel KCNH2 (Homo sapiens, UniProt Q12809); assay: Inhibition of human ERG channel
Chain of Voltage-gated inwardly rectifying potassium channel KCNH2 (Q12809 whole entry): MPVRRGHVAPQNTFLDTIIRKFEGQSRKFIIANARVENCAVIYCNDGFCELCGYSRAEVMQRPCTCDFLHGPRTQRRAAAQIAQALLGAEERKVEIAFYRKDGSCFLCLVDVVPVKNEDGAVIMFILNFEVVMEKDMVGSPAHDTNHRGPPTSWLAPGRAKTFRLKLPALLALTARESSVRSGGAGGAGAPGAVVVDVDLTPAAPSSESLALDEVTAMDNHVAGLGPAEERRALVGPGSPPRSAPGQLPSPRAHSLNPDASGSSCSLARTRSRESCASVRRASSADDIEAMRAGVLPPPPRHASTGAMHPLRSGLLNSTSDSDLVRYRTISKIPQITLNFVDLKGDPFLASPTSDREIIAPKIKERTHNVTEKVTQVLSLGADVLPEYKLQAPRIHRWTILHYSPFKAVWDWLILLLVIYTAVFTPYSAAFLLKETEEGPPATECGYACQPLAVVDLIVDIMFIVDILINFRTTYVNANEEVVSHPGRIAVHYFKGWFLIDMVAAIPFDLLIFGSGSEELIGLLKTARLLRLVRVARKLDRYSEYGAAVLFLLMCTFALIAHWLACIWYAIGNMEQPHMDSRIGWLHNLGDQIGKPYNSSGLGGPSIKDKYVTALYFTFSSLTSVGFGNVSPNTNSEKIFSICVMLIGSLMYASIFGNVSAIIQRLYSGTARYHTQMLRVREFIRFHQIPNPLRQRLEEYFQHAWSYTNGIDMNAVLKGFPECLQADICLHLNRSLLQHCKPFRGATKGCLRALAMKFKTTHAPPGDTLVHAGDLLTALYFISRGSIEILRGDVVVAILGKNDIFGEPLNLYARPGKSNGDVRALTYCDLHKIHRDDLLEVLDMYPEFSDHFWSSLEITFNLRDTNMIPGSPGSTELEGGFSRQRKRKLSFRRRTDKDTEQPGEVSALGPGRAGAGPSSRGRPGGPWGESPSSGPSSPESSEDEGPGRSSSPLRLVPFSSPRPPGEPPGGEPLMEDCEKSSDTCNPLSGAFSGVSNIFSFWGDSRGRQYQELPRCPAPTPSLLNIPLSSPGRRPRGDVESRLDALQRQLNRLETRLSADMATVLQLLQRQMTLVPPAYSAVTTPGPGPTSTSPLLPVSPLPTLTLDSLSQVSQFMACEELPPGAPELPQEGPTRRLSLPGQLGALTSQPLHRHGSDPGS

[6] = Half life in rat at 63.6 umol/kg, po; assay type: ADME, organism-based; conditions: in vivo
[7] = Clearance in rat at 2.5 umol/kg, iv; assay type: ADME, organism-based; conditions: in vivo
[8] = Half life in rat at 2.5 umol/kg, iv; assay type: ADME, organism-based; conditions: in vivo
[9] = Volume of distribution at steady state in rat at 2.5 umol/kg, iv; assay type: ADME, organism-based; conditions: in vivo, read-out: Vdss
[10] = Half life in rat at 56.7 umol/kg, po; assay type: ADME, organism-based; conditions: in vivo
[11] = Volume of distribution at steady state in rat at 5 umol/kg, iv; assay type: ADME, organism-based; conditions: in vivo, read-out: Vdss
[12] = Clearance in rat at 5 umol/kg, iv; assay type: ADME, organism-based; conditions: in vivo
[13] = Half life in rat at 56.4 umol/kg, po; assay type: ADME, organism-based; conditions: in vivo
[14] = Half life in rat at 55 umol/kg, po; assay type: ADME, organism-based; conditions: in vivo
[15] = Half life in rat at 67.1 umol/kg, po; assay type: ADME, organism-based; conditions: in vivo
[16] = Half life in rat at 5 umol/kg, iv; assay type: ADME, organism-based; conditions: in vivo
[17] = Half life in rat at 55.6 umol/kg, po; assay type: ADME, organism-based; conditions: in vivo
[18] = Half life in rat at 10 umol/kg, po; assay type: ADME, organism-based; conditions: in vivo
[19] = system: Plasma; assay: Fraction unbound to […]; assay type: ADME, cell-free, Canis lupus familiaris
[20] = system: Plasma; assay: Fraction unbound to rat plasma protein in rat; assay type: ADME, cell-free
[21] = Half life in mouse at 65.2 umol/kg, po; assay type: ADME, organism-based; conditions: in vivo
[22] = Half life in Beagle dog at 3 umol/kg, po; assay type: ADME, organism-based, Canis lupus familiaris; conditions: in vivo
[23] = Half life in rat at 65.2 umol/kg, po; assay type: ADME, organism-based; conditions: in vivo
[24] = Volume of distribution at steady state in Beagle dog at 0.8 umol/kg, iv; assay type: ADME, organism-based, Canis lupus familiaris; conditions: in vivo, read-out: Vdss
[25] = Clearance in Beagle dog at 0.8 umol/kg, iv; assay type: ADME, organism-based, Canis lupus familiaris; conditions: in vivo
[26] = Half life in Beagle dog at 0.8 umol/kg, iv; assay type: ADME, organism-based, Canis lupus familiaris; conditions: in vivo
[27] = Bioavailability in Beagle dog at 3 umol/kg, po; assay type: ADME, organism-based, Canis lupus familiaris; conditions: in vivo
[28] = system: Plasma; assay: Fraction unbound to rat plasma protein in mouse; assay type: ADME, cell-free

Chain of Histone deacetylase 1 (Q13547 whole entry): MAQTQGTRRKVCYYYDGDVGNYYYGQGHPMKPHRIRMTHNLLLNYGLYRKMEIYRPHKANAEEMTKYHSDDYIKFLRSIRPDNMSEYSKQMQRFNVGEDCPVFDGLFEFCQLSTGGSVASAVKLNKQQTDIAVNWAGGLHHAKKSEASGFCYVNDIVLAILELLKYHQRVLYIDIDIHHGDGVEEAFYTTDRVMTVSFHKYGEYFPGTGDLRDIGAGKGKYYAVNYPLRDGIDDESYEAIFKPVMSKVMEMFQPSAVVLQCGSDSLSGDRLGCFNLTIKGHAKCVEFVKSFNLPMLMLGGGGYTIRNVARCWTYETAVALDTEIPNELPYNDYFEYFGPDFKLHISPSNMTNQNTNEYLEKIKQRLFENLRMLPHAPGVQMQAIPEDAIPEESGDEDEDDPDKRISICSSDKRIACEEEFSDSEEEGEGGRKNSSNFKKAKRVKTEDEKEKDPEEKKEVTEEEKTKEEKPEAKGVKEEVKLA

SMILES	logD [1]	IC50 [2] [nM]	solubility [3] [µM]	IC50 [4] [nM]	Vd [11] [L/kg]	clearance [12] [mL/min/kg]	IC50 [5] [nM]	further results
Nc1ccccc1NC(=O)c1ccc(-c2ncc(CN3CCC3)cc2Cl)cc1	–	18.6	1340 (≈ 526 µg/mL)	302	–	–	22400	half-life [6]: 5.2 h
CCN1CCN(Cc2cnc(-c3ccc(C(=O)Nc4ccccc4N)cc3)c(F)c2)CC1	–	38	> 2420	437	–	–	> 31600	–
CC(C)N1CCN(Cc2cnc(-c3ccc(C(=O)Nc4ccccc4N)cc3)c(F)c2)CC1	1.6	33.1	> 2160	646	–	–	> 31600	–
N#Cc1cccnc1-c1ccc(C(=O)Nc2ccccc2N)cc1	1.58	12.3	35 (≈ 11 µg/mL)	288	1	56.1	> 31600	–
CC(C)N1CCN(Cc2cnc(-c3ccc(C(=O)Nc4ccccc4N)cc3)c(Cl)c2)CC1	1.68	13.2	> 1490	309	–	–	7080	–
Cc1cc(CN2CCN(C(C)C)CC2)cnc1-c1ccc(C(=O)Nc2ccccc2N)cc1	1.44	–	> 2620	240	–	–	–	half-life [13]: 3.4 h
Cc1cc(CN2CCC2)cnc1-c1ccc(C(=O)Nc2ccccc2N)cc1	1.18	21.4	2240 (≈ 834 µg/mL)	309	6.9	30.2	–	half-life [15]: 5.5 h; half-life [16]: 3 h
CCN1CCN(Cc2cnc(-c3ccc(C(=O)Nc4ccccc4N)cc3)c(Cl)c2)CC1	1.81	16.2	–	339	–	–	8320	half-life [17]: 4.4 h
Nc1ccccc1NC(=O)c1ccc(-c2ncc(CN3CCC3)cc2F)cc1	1.69	50.1	841 (≈ 317 µg/mL)	372	6.3	34	> 25100	half-life [18]: 5.4 h; half-life [16]: 3.6 h

Compounds with a lower IC50 [4], results first:

logD [1]	IC50 [2] [nM]	solubility [3] [µM]	IC50 [4] [nM]	Vd [11] [L/kg]	clearance [12] [mL/min/kg]	SMILES	IC50 [5] [nM]	further results
1.2	18.6	> 2350	229	–	–	CCN1CCN(Cc2cnc(-c3ccc(C(=O)Nc4ccccc4N)cc3)c(C)c2)CC1	> 25100	–
1.14	9.77	> 1940	138	–	–	CCN1CCN(Cc2cnc(-c3ccc(C(=O)Nc4ccccc4N)cc3)c(C#N)c2)CC1	> 25100	clearance [7]: 47.5 mL/min/kg; half-life [8]: 1.1 h; Vd [9]: 3.6 L/kg; half-life [10]: 3.2 h
1.28	10.5	1380 (≈ 630 µg/mL)	141	–	–	CC(C)N1CCN(Cc2cnc(-c3ccc(C(=O)Nc4ccccc4N)cc3)c(C#N)c2)CC1	19100	clearance [7]: 44 mL/min/kg; half-life [8]: 2 h; Vd [9]: 5.1 L/kg; half-life [14]: 4.3 h
1.22	9.77	746 (≈ 286 µg/mL)	138	5.4	19.6	N#Cc1cc(CN2CCC2)cnc1-c1ccc(C(=O)Nc2ccccc2N)cc1	> 25100	fu [19]: 48%; fu [20]: 53%; half-life [21]: 3 h; half-life [22]: 2.1 h; half-life [23]: 5.5 h; Vd [24]: 2.32 L/kg; half-life [16]: 3.8 h; clearance [25]: 30 mL/min/kg; half-life [26]: 1.9 h; bioavailability [27]: 13%; fu [28]: 54%
